Experiment [1] in a line: Inhibition of His-tagged full-length Hsp90 (unknown origin)/GST-tagged Cdc37M (unknown origin) interaction after 1 hr by HTRF assay. More on the design: species or system Homo sapiens. Summed up:
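TR-FRET in PBS containing 400 mM KF, pH 7.3. His-tagged full-length Hsp90 and GST-Cdc37M, each 250 nM final, incubated with compound for 1 h at 37 °C. Anti-GST-Cryptate and anti-6His-XL665 then added for a further 0.5 h at 37 °C. Excitation 320 nm, emission 665/620 nm, reported as ratio ×10,000. Negative and blank controls run in each assay.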
(TR-FRET usually uses a lanthanide donor and a delayed reading to cut background.)

The subject of the next experiment is A549. Put plainly: Antiproliferative activity against human A549 cells after 48 hrs by MTT assay. Type of experiment: functional, cell-based. The following applies: A549, 48 h. Summed up:
(§1)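 Cells in log phase seeded at about 1.0 × 10^5 cells/mL in 96-well plates, left 12 h at 37 °C, 5% CO2. Compounds dissolved in DMSO, added at 2.5, 5, 10, 20 and 50 µM, 48 h exposure. Absorbance read at 570/630 nm dual wavelength. Survival expressed relative to negative control. IC50 by Bliss method (n = 5), tests done in triplicate.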

The next experiment concerns MCF7. Put plainly: Antiproliferative activity against human MCF7 cells after 48 hrs by MTT assay. The class given is functional, cell-based. The following applies: MCF7, 48 h. Summed up: as §1
In general terms: Tetrazolium dyes change colour on reduction, which living cells bring about.

Another experiment has as its system HepG2. Put plainly: Antiproliferative activity against human HepG2 cells after 48 hrs by MTT assay. Type of experiment: functional, cell-based. The settings on record: HepG2, 48 h. In short, it runs like this:
as §1

A further experiment concerns HCT-116. In words: Antiproliferative activity against human HCT116 cells after 48 hrs by MTT assay. The class given is functional, cell-based. The settings on record: HCT-116, 48 h. In short, it runs like this: as §1

Here are results for 19 compounds from ChEMBL document CHEMBL4219101, “Discovery of 18β-glycyrrhetinic acid conjugated aminobenzothiazole derivatives as Hsp90-Cdc37 interaction disruptors that inhibit cell migration and reverse drug resistance” (Bioorg Med Chem, 2018).

Some results are limits rather than exact numbers.

What is called IC50 is the concentration needed to halve the response being measured. Read a low IC50 as greater potency in that assay.

With `CCOC(=O)[C@@]1(C)CC[C@]2(C)CC[C@]3(C)C(=CC(=O)[C@@H]4[C@@]5(C)CC[C@H](OC(=O)CCC(=O)Nc6nc7c(C)cccc7s6)C(C)(C)[C@@H]5CC[C@]43C)[C@@H]2C1`, the IC50 worked out at 21.9 µM in experiment [1]; 22.8 µM in the experiment on A549; 26.5 µM in the experiment on MCF7; 31.8 µM in the experiment with HepG2; 26.3 µM in the experiment on HCT-116.

`CCOC(=O)[C@@]1(C)CC[C@]2(C)CC[C@]3(C)C(=CC(=O)[C@@H]4[C@@]5(C)CC[C@H](OC(=O)CCC(=O)Nc6nc7c(Br)cccc7s6)C(C)(C)[C@@H]5CC[C@]43C)[C@@H]2C1`: the IC50 turned out to be 15.3 µM in experiment [1]; 20.7 µM with A549; 24.4 µM in the experiment with MCF7; 29.9 µM in the experiment with HepG2; 26.8 µM in the experiment with HCT-116.

Consider `CCOC(=O)[C@@]1(C)CC[C@]2(C)CC[C@]3(C)C(=CC(=O)[C@@H]4[C@@]5(C)CC[C@H](OC(=O)CCC(=O)Nc6nc7ccc(Br)cc7s6)C(C)(C)[C@@H]5CC[C@]43C)[C@@H]2C1`, for which the IC50 turned out to be 5.07 µM in experiment [1]; 14.2 µM with A549; 16.1 µM in the experiment with MCF7; 19 µM in the experiment on HepG2; 15.9 µM with HCT-116.

Consider `COc1cccc2sc(NC(=O)[C@@]3(C)CC[C@]4(C)CC[C@]5(C)C(=CC(=O)[C@@H]6[C@@]7(C)CC[C@H](OC(C)=O)C(C)(C)[C@@H]7CC[C@]65C)[C@@H]4C3)nc12`, for which the IC50 (in experiment [1]; with A549; in the experiment with MCF7; in the experiment with HepG2; in the experiment with HCT-116) was more than 100 µM each time.

Turning to `Cc1cccc2sc(NC(=O)[C@@]3(C)CC[C@]4(C)CC[C@]5(C)C(=CC(=O)[C@@H]6[C@@]7(C)CC[C@H](O)C(C)(C)[C@@H]7CC[C@]65C)[C@@H]4C3)nc12`, the IC50 (in experiment [1]; in the experiment with A549; with MCF7; with HepG2; in the experiment on HCT-116) was more than 100 µM in each case.

As to `CC(=O)O[C@H]1CC[C@]2(C)[C@H]3C(=O)C=C4[C@@H]5C[C@@](C)(C(=O)Nc6nc7c(C)cccc7s6)CC[C@]5(C)CC[C@@]4(C)[C@]3(C)CC[C@H]2C1(C)C`, the IC50 (in experiment [1]; in the experiment with A549; with MCF7; in the experiment on HepG2; in the experiment with HCT-116) was more than 100 µM each time.

Regarding `COc1ccc2nc(NC(=O)[C@@]3(C)CC[C@]4(C)CC[C@]5(C)C(=CC(=O)[C@@H]6[C@@]7(C)CC[C@H](O)C(C)(C)[C@@H]7CC[C@]65C)[C@@H]4C3)sc2c1`, the IC50 was found to be 62.4 µM in experiment [1]; 51.1 µM in the experiment with A549; 52.7 µM with MCF7; 60.1 µM in the experiment with HepG2; 54.2 µM with HCT-116.

With `CC(=O)O[C@H]1CC[C@]2(C)[C@H]3C(=O)C=C4[C@@H]5C[C@@](C)(C(=O)Nc6nc7c(F)cccc7s6)CC[C@]5(C)CC[C@@]4(C)[C@]3(C)CC[C@H]2C1(C)C`, the IC50 (in experiment [1]; in the experiment with A549; with MCF7; with HepG2; with HCT-116) was more than 100 µM throughout.

Consider `CC(=O)O[C@H]1CC[C@]2(C)[C@H]3C(=O)C=C4[C@@H]5C[C@@](C)(C(=O)Nc6nc7ccc(F)cc7s6)CC[C@]5(C)CC[C@@]4(C)[C@]3(C)CC[C@H]2C1(C)C`, for which the IC50 in experiment [1] is 54.3 µM; in the experiment on A549, 85.5 µM; in the experiment on MCF7, 71.2 µM; in the experiment with HepG2, 65.6 µM; with HCT-116, more than 100 µM.

In the case of `COc1cccc2sc(NC(=O)[C@@]3(C)CC[C@]4(C)CC[C@]5(C)C(=CC(=O)[C@@H]6[C@@]7(C)CC[C@H](O)C(C)(C)[C@@H]7CC[C@]65C)[C@@H]4C3)nc12`, the IC50 in experiment [1] was more than 100 µM; with A549 it was 76 µM; in the experiment on MCF7, 74.5 µM; in the experiment with HepG2, 86.3 µM; with HCT-116, 74.7 µM.

Consider `CC1=C(O)C(=O)C=C2C1=CC=C1[C@@]2(C)CC[C@@]2(C)[C@@H]3C[C@](C)(C(=O)O)CC[C@]3(C)CC[C@]12C` [CELASTROL], for which the IC50 amounted to 6.22 µM in experiment [1]; 6.59 µM in the experiment with A549; 6.84 µM in the experiment with MCF7; 6.17 µM in the experiment with HepG2; 5.26 µM in the experiment on HCT-116.

Regarding `CC1(C)[C@@H](O)CC[C@]2(C)[C@H]3C(=O)C=C4[C@@H]5C[C@@](C)(C(=O)Nc6nc7ccc(Cl)cc7s6)CC[C@]5(C)CC[C@@]4(C)[C@]3(C)CC[C@@H]12`, the IC50 in experiment [1] was 36.9 µM; with A549, 22.8 µM; with MCF7, 16.5 µM; with HepG2, 21.8 µM; with HCT-116 it was 16.3 µM.

`CC1(C)[C@@H](O)CC[C@]2(C)[C@H]3C(=O)C=C4[C@@H]5C[C@@](C)(C(=O)Nc6nc7c(Cl)cccc7s6)CC[C@]5(C)CC[C@@]4(C)[C@]3(C)CC[C@@H]12`: the IC50 in experiment [1] was 65.6 µM; in the experiment with A549, 75.4 µM; with MCF7 it was 71.2 µM; in the experiment on HepG2 it was 69.6 µM; with HCT-116, more than 100 µM.

Consider `CCOC(=O)[C@@]1(C)CC[C@]2(C)CC[C@]3(C)C(=CC(=O)[C@@H]4[C@@]5(C)CC[C@H](OC(=O)CCC(=O)Nc6nc7c(OC)cccc7s6)C(C)(C)[C@@H]5CC[C@]43C)[C@@H]2C1`, for which the IC50 in experiment [1] was determined as 10.4 µM; with A549, 16.4 µM; in the experiment on MCF7, 20.1 µM; in the experiment with HepG2, 21.9 µM; in the experiment with HCT-116 it was 23.1 µM.

Take `COc1ccc2nc(NC(=O)[C@@]3(C)CC[C@]4(C)CC[C@]5(C)C(=CC(=O)[C@@H]6[C@@]7(C)CC[C@H](OC(C)=O)C(C)(C)[C@@H]7CC[C@]65C)[C@@H]4C3)sc2c1`: the IC50 in experiment [1] was 90.1 µM; in the experiment with A549, 75.5 µM; with MCF7, 81.2 µM; in the experiment with HepG2, 85.6 µM; in the experiment on HCT-116 it was more than 100 µM.

In the case of `CC(=O)O[C@H]1CC[C@]2(C)[C@H]3C(=O)C=C4[C@@H]5C[C@@](C)(C(=O)Nc6nc7ccc(Br)cc7s6)CC[C@]5(C)CC[C@@]4(C)[C@]3(C)CC[C@H]2C1(C)C`, the IC50 in experiment [1] came to 81.9 µM; with A549 it was 69.7 µM; in the experiment on MCF7, 78.1 µM; in the experiment with HepG2 it was 86 µM; in the experiment on HCT-116, 76.8 µM.

In the case of `CC(=O)O[C@H]1CC[C@]2(C)[C@H]3C(=O)C=C4[C@@H]5C[C@@](C)(C(=O)Nc6nc7ccccc7s6)CC[C@]5(C)CC[C@@]4(C)[C@]3(C)CC[C@H]2C1(C)C`, the IC50 (in experiment [1]; in the experiment on A549; in the experiment on MCF7; in the experiment on HepG2; in the experiment on HCT-116) was more than 100 µM each time.

As to `CC(=O)O[C@H]1CC[C@]2(C)[C@H]3C(=O)C=C4[C@@H]5C[C@@](C)(C(=O)Nc6nc7ccc(C)cc7s6)CC[C@]5(C)CC[C@@]4(C)[C@]3(C)CC[C@H]2C1(C)C`, the IC50 (in experiment [1]; in the experiment with A549; in the experiment on MCF7; with HepG2; in the experiment on HCT-116) was more than 100 µM each time.

With `CC(=O)O[C@H]1CC[C@]2(C)[C@H]3C(=O)C=C4[C@@H]5C[C@@](C)(C(=O)Nc6nc7ccc(Cl)cc7s6)CC[C@]5(C)CC[C@@]4(C)[C@]3(C)CC[C@H]2C1(C)C`, the IC50 was determined as 77.6 µM in experiment [1]; 62.6 µM with A549; 66.7 µM in the experiment on MCF7; 73.1 µM in the experiment on HepG2; 68.5 µM with HCT-116.
